Measured values gathered from unrelated publications.
Each line is one published result; the experiments were not run side by side.
Target: Homeodomain-interacting protein kinase 1 (HIPK1, Homo sapiens, UniProt Q86Z02)

SMILES	observed	method	concentration	remaining binding [%]
COc1ccc2cc(OCC3(C(=O)O)CN(C(=O)c4ccc(F)cc4)C3)ccc2c1	cell-free assay	competition with immobilised ligand	1 µM	100
CN(C)c1ncc(F)c(-c2cnn3ncccc23)n1	binding		1 µM	75
CC(=O)C1=C(C)N(c2cccc(C(F)(F)F)c2)C(=O)N[C@@H]1c1ccc(C#N)nc1	cell-free assay	competition with immobilised ligand	1 µM	72.6
C[C@H]1CCN(c2nccc(-c3cnn4ncccc34)n2)C1	binding		1 µM	40
Cc1cnc(Nc2ccc(C(=O)N3CCC(N4CCCC4)CC3)cc2)nc1-c1cc2ccccc2s1	binding	competition with immobilised ligand	1 µM	2.2
Cc1c(C(=O)O)cc(-c2ccc(C3CCNCC3)cc2)c2ccc(-c3ccc(C(F)(F)F)cc3)cc12	binding	competition with immobilised ligand	1 µM	100
CN(C)c1nccc(-c2cnc3ncccn23)n1	binding		1 µM	44
COc1cnc(Nc2cccc(S(N)(=O)=O)c2)nc1N1CCN(c2ccccc2)C(=O)C1	binding	competition with immobilised ligand	1 µM	79
COc1cc(-c2cn(C3CCc4ccccc4N(CC(F)(F)F)C3=O)nn2)ccc1-n1ccc(C)n1 (stereo not drawn)	cell-free assay	competition with immobilised ligand	1 µM	96
COc1ncc2cc3ccccc3nc2c1C#N	cell-free assay	competition with immobilised ligand	5 µM	81
c1cncc(-c2cccc(Nc3nccc(NC4CCCCC4)n3)c2)c1	binding	competition with immobilised ligand	10 µM	56
Cc1cc(-n2nc(Cc3cc(F)cc(C(F)(F)F)c3)nc2C)ccc1C(N)=O	cell-free assay	competition with immobilised ligand	1 µM	92
FC(F)(F)Oc1cccc(-c2cnc3ccc(-c4ccncc4)nn23)c1	cell-free assay	competition with immobilised ligand	5 µM	0.15
O=C(NCC1CCOCC1)c1n[nH]cc1NC(=O)c1c(F)cccc1F	binding	competition with immobilised ligand	1 µM	69
Cc1cnn2ncc(-c3ccnc(N(C)C)n3)c2c1	binding		1 µM	39
O=C(c1ccc(Nc2ncc(Cl)c(-c3ccc(Cl)s3)n2)cc1)N1CCC(N2CCCC2)CC1	binding	competition with immobilised ligand	1 µM	1.3
CN(C)c1nccc(-c2cnn3ncccc23)n1	binding		1 µM	55
Nc1ncc2c(n1)-c1c([nH]c3ccc(C#CC4CC4)cc13)CCCC2	binding	competition with immobilised ligand	1 µM	87
N[C@@H]1CCN(c2nccc(-c3cnn4ncccc34)n2)C1	binding		1 µM	43
CCCCN(CCCC)C(=O)CN1C[C@@H](c2cc(OC)c3c(c2)OCO3)[C@H](C(=O)O)[C@H]1CC(C)(C)CCC	cell-free assay	competition with immobilised ligand	1 µM	77.3
O=C(c1ccc(Nc2ncc(Cl)c(-c3cc4ccccc4s3)n2)cc1)N1CCC(N2CCCC2)CC1	binding	competition with immobilised ligand	1 µM	1.4
